Measured values: PubChem BioAssay
The source made the active and inactive calls.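 The calls were made as follows, unless noted: active = GFP response above 150% of the DMSO level; inconclusive = fewer than 70 events counted for a yeast strain; inactive = the rest.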

What was measured:
[1] = RPL19A-GFP modulators, yeast TOR pathway, confirmation, cell-based, S. cerevisiae, flow cytometry, cherry picks, mother/daughter gates (AID 2270;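 active = GFP response below 50% of the DMSO control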); conditions: S. cerevisiae RPL19A-GFP strain, 3 h, at 10 µM, stronger effect = lower value, 100 = same GFP as DMSO wells
[2] = LAP4-GFP expression modulators in yeast, confirmation, cell-based, cherry picks, flow cytometry, mother/daughter gates (AID 2271;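 active = GFP response above 150% of the DMSO control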;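 also: ratio of sample to DMSO plate mean so 100% equals DMSO level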); conditions: S. cerevisiae LAP4-GFP strain, 3 h, at 10 µM, stronger effect = higher value, 100 means same as DMSO control
In short: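 Material: Alexa Fluor 633-labelled Saccharomyces cerevisiae GFP-fusion strain, single-plex | Amount: Yeast cells seeded at OD600 of 0.2 | Buffer or medium: SC growth medium | Schedule: 3 h exposure, 30 °C | Measured by: HT flow cytometry, GFP fluorescence channel | Evaluation: % GFP response vs DMSO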

[3] = modulators of MEP2-GFP levels in yeast, confirmation, S. cerevisiae, flow cytometry GFP, cherry picks (AID 2272;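 active = GFP response above 150% of the DMSO control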;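 also: ratio of well signal to plate DMSO mean so 100% equals DMSO level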); conditions: S. cerevisiae MEP2-GFP strain, 3 h, at 10 µM, stronger effect = higher value
[4] = AGP1-GFP expression modulators, hit retest, confirmation, cell-based, flow cytometry, S. cerevisiae, cherry picks (AID 2273);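 also: median GFP channel fluorescence over the whole cell population gate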; conditions: S. cerevisiae AGP1-GFP strain, 3 h, at 10 µM
[5] = modulators of CIT2-GFP expression in yeast, confirmation, S. cerevisiae, GFP fusion, cherry picks, mother/daughter gates (AID 2274); conditions: S. cerevisiae CIT2-GFP strain, flow cytometry, 3 h, at 10 µM, stronger effect = higher value
[6] = measured here: daughter cell gate
[7] = measured here: mother cell gate
[8] = measured here: daughter cell gate response
[9] = measured here: mother cell gate response

Row | SMILES | GFP response vs DMSO [1] | GFP response vs DMSO [1, 6] [%] | GFP response vs DMSO [1, 7] [%] | GFP response relative to DMSO [2] | GFP response relative to DMSO [2, 8] [%] | GFP response relative to DMSO [2, 9] [%] | GFP response vs DMSO [3] | GFP response, % of DMSO [4] | GFP response, % of DMSO [5] | GFP response, % of DMSO [5, 6] [%] | GFP response, % of DMSO [5, 7] [%]
1 | Cc1ccc(Oc2nc(-c3ccccn3)nc3ccccc23)cc1 | 98.2% (inactive) | 94.7 | 97.8 | 110% (inactive) | 107 | 110 | 103% (inactive) | 92.2% (inactive) | 91.5% (inactive) | 92 | 90.7
2 | O=[N+]([O-])c1cc(F)c2cccnc2c1O | 98.7% (inactive) | 93.3 | 96.7 | 219% (active) | 176 | 204 | 126% (inactive) | 125% (inactive) | 107% (inactive) | 101 | 104
3 | Cc1ccc(C=C2C(Cl)=C(Cl)C(Cl)=C2Cl)cc1 | 103% (inactive) | 102 | 97.7 | 148% (inactive) | 139 | 161 | 114% (inactive) | 105% (inactive) | 106% (inactive) | 105 | 94.7
4 | Cc1nn(C)c(C)c1N1C(=O)c2cccc3c(Br)ccc(c23)C1=O | 103% (inactive) | 102 | 103 | 136% (inactive) | 137 | 134 | 207% (active) | 112% (inactive) | 148% (inactive) | 152 | 141
5 | Cc1ccc2c(c1)c1c(c(=O)n(-c3ccccc3C)c(=O)n1CC(=O)NCC1CCCO1)n2C (stereo unspecified) | 98.4% (inactive) | 99.9 | 97.2 | 102% (inactive) | 101 | 101 | 100% (inactive) | 98.3% (inactive) | 103% (inactive) | 103 | 102
6 | CCNC(=O)/C(C#N)=C/c1c(N(Cc2ccccc2)Cc2ccccc2)nc2ccccn2c1=O | 101% (inactive) | 101 | 102 | 102% (inactive) | 101 | 103 | 110% (inactive) | 99.3% (inactive) | 105% (inactive) | 108 | 104
7 | Cc1ccccc1Sc1ncnc2onc(C)c12 | 98.5% (inactive) | 99 | 96.9 | 97.7% (inactive) | 96 | 97.4 | 106% (inactive) | 104% (inactive) | 98.6% (inactive) | 101 | 98.2
8 | COc1ccc(/C=N\NC(=O)c2cc(OCC(F)(F)F)ccc2OCC(F)(F)F)cc1 | 93.7% (inactive) | 97.9 | 94 | 96.7% (inactive) | 97.6 | 98.3 | 102% (inactive) | 94.8% (inactive) | 98.3% (inactive) | 99.1 | 95
9 | CCCC(=O)c1ccc(N2CCN(C(=O)c3ccc(Br)cc3)CC2)c(F)c1 | 101% (inactive) | 95.9 | 94 | 102% (inactive) | 99.2 | 99.3 | 102% (inactive) | 100% (inactive) | 105% (inactive) | 105 | 99.7
10 | Cc1cc(=O)[nH]c(-n2nc(C)cc2C)n1 | 98% (inactive) | 99.1 | 97.8 | 101% (inactive) | 101 | 100 | 105% (inactive) | 99.8% (inactive) | 94.4% (inactive) | 97.4 | 91.9
11 | Cc1cc(NCCN2CCOCC2)n2nc(C)c(-c3ccccc3)c2n1 | 98.8% (inactive) | 99.1 | 97.4 | 100% (inactive) | 95 | 99.5 | 102% (inactive) | 95.2% (inactive) | 92.1% (inactive) | 94.6 | 91
